# From ChEMBL document CHEMBL4622968, “Discovery of [1,2,4]triazolo[4,3-a]pyridines as potent Smoothened inhibitors targeting the Hedgehog pathway with improved antitumor activity in vivo” (Bioorg Med Chem, 2020)
# Activity calls are given as the source filed them. The calls are words filed in the database; no cut-off is given here.
# Key:
# HeLa = experiment: Antiproliferation activity against human HeLa cells assessed as reduction in cell viability incubated for 72 hrs by MTT assay; type: functional, cell-based
# In short: (§1)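 MTT assay. Cells were plated overnight and exposed to a range of concentrations for 72 h. MTT was then added for 4 h and absorbance read at 570 nm. Inhibition% = [(control − compound)/(control − blank)] × 100. IC50 was fitted from the curves. Mean ± S.D. of 3–5 separate experiments. RPMI 1640 + 10% FBS; MCF10A in DMEM/F12 with 5% horse serum, EGF, hydrocortisone, insulin and cholera toxin.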
# [1] = Acute toxicity in Kunming mouse assessed as lethality through intragastric administration observed for 14 days; conditions: in vivo, po
# In short: (§2)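 Kunming mice, groups of 5 female and 5 male per dose, dosed once by gavage at graded doses; mortality recorded over 14 days as dead/treated and percent. LD50 derived by improved Karber's method: LD50 = lg^-1[xm − i(ΣP − 0.5)], xm log of maximal dose, i log ratio of neighbouring doses; 95% confidence intervals given.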
# MDA-MB-468 [2] = experiment: Induction of apoptosis in human MDA-MB-468 cells assessed as increase in apoptosis incubated for 48 hrs by annexin-V-FITC/PI staining based flow cytometric method; type: functional, cell-based
# MDA-MB-468 [3] = experiment: Induction of apoptosis in human MDA-MB-468 cells assessed as early apoptotic cells at 56 uM incubated for 48 hrs by annexin-V-FITC staining based flow cytometric method (reference value: 2.00 %); type: functional
# MDA-MB-468 [4] = experiment: Antitumour activity against human MDA-MB-468 cells xenografted in BALB/c mouse assessed as reduction in tumour volume at 80 mg/kg, ig measured every 2 days for 21 days relative to control; type: functional; parameters: scale not given: the % may be the effect or the level left
# In short: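 Female BALB/c nude mice, 6–8 weeks old, were given subcutaneous flank injections of 1.0×10^7 MDA-MB-468 cells in 0.2 ml PBS. At 100 mm³ tumours they were randomized, five per group. Daily gavage in saline with 0.1% Tween 80 at 80 or 100 mg/kg, or vehicle alone. Tumour volume measured every 2 days and body weight daily. Tumours excised and weighed at day 21.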
# MDA-MB-468 [5] = experiment: Induction of cell cycle arrest in human MDA-MB-468 cells assessed as cell accumulation at S phase at 56 uM incubated for 48 hrs by propidium iodide staining-based flow cytometric analysis (reference value: 34.20 %); type: functional
# In short: (§3)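 Cells were seeded at 1.2×10^5 per well and treated for 48 h (MDA-MB-468: 14, 28, 56 μM). Cells were fixed in 75% ethanol at −20 °C overnight, stained with PI and analysed by flow cytometry. Mean ± S.D. of three independent experiments versus DMSO.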
# MDA-MB-468 [6] = experiment: Induction of apoptosis in human MDA-MB-468 cells assessed as necrotic cells at 14 uM incubated for 48 hrs by annexin-V-FITC staining based flow cytometric method (reference value: 1.52 %); type: functional
# MDA-MB-468 [7] = experiment: Induction of cell cycle arrest in human MDA-MB-468 cells assessed as cell accumulation at G2/M phase at 28 uM incubated for 48 hrs by propidium iodide staining-based flow cytometric analysis (reference value: 26.66 %); type: functional; in short: as §3
# MDA-MB-468 [8] = experiment: Induction of cell cycle arrest in human MDA-MB-468 cells assessed as cell accumulation at G2/M phase incubated for 48 hrs by propidium iodide staining-based flow cytometric analysis; type: functional; in short: as §3
# MDA-MB-468 [9] = experiment: Induction of apoptosis in human MDA-MB-468 cells assessed as late apoptotic cells at 56 uM incubated for 48 hrs by annexin-V-FITC staining based flow cytometric method (reference value: 0.99 %); type: functional
# Protein smoothened [10] = target: T1, Protein smoothened (Homo sapiens, UniProt Q99835); experiment: Binding affinity to recombinant human Smo receptor assessed as dissociation constant at equilibrium by SPR analysis
# MCF-10A = experiment: Cytotoxicity against human MCF10A cells assessed as cell viability incubated for 72 hrs measured by MTT assay; type: cell-based; in short: as §1
# MDA-MB-468 [11] = experiment: Induction of apoptosis in human MDA-MB-468 cells assessed as early apoptotic cells at 14 uM incubated for 48 hrs by annexin-V-FITC staining based flow cytometric method (reference value: 2.00 %); type: functional
# Protein smoothened [12] = target: T1, Protein smoothened; experiment: Binding affinity to recombinant human Smo receptor assessed as dissociation rate constant by SPR analysis
# In short: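 Surface plasmon resonance with recombinant Smo protein, run in PBS at a flow rate of 2 μL/s and 4 °C. Analytes were injected at 2.5, 5 and 10 μM. The chip was regenerated with 0.5% SDS:glycine-HCl pH 2.0 (1:1). ka, kd, Rmax, KA and KD came from a global fit of the sensorgrams.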
# [13] = Acute toxicity in Kunming mouse assessed as mortality at 5226 mg/kg, ig observed for 14 days relative to control; type: organism-based; conditions: in vivo, po, read-out: Activity; in short: as §2
# MCF7 = experiment: Antiproliferation activity against human MCF7 cells assessed as reduction in cell viability incubated for 72 hrs by MTT assay; type: functional, cell-based; conditions: MCF7, 72 h; in short: as §1
# Protein smoothened [14] = target: T1, Protein smoothened; experiment: Displacement of BODIPY-Cyclopamine from wild type Smo receptor (unknown origin) expressed in HEK293 cells incubated for 12 hrs by Hoechst 33342 based fluorescence microscopic method; type: cell-based
# In short: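 HEK293 cells were transiently transfected in triplicate with a wild-type Smo plasmid, with expression confirmed by western blot. Cells were loaded with BODIPY-cyclopamine, then given unlabelled cyclopamine (25 μM) or test compound (1 or 25 μM) for 12 h at 37 °C. Nuclei were counterstained with Hoechst 33342. Green fluorescence was imaged by fluorescence microscopy.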
# MDA-MB-468 [15] = experiment: Induction of cell cycle arrest in human MDA-MB-468 cells assessed as cell accumulation at S phase at 14 uM incubated for 48 hrs by propidium iodide staining-based flow cytometric analysis (reference value: 34.20 %); type: functional; in short: as §3
# MDA-MB-468 [16] = experiment: Induction of cell cycle arrest in human MDA-MB-468 cells assessed as cell accumulation at G2/M phase at 14 uM incubated for 48 hrs by propidium iodide staining-based flow cytometric analysis (reference value: 26.66 %); type: functional; in short: as §3
# MDA-MB-468 [17] = experiment: Induction of apoptosis in human MDA-MB-468 cells assessed as decrease in Bcl2 protein expression level incubated for 1 hr by Western blot analysis; type: functional, cell-based
# [18] = Inhibition of hedgehog pathway in mouse NIH/3T3 cells harboring GRE-Luc assessed as inhibition of SAG-induced Hh signaling pathway by dual luciferase reporter gene assay; type: cell-based; conditions: NIH3T3
# In short: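 NIH3T3 cells co-transfected with 8×3' Gli-BS-delta51-Luc II firefly reporter and pRL-TK Renilla plasmid; after 24 h treated with compounds plus SAG (pathway activator). Gli luciferase normalized to Renilla (dual-luciferase read-out); IC50 = concentration halving normalized signal; mean ± S.D. of 3–5 separate experiments.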
# MDA-MB-468 [19] = experiment: Induction of cell cycle arrest in human MDA-MB-468 cells assessed as cell accumulation at G0/G1 phase at 14 uM incubated for 48 hrs by propidium iodide staining-based flow cytometric analysis (reference value: 38.94 %); type: functional; in short: as §3
# MDA-MB-468 [20] = experiment: Induction of apoptosis in human MDA-MB-468 cells assessed as necrotic cells at 28 uM incubated for 48 hrs by annexin-V-FITC staining based flow cytometric method (reference value: 1.52 %); type: functional
# [21] = Acute toxicity in Kunming mouse assessed as mortality at 4552 mg/kg, ig observed for 14 days relative to control; type: organism-based; conditions: in vivo, po, read-out: Activity; in short: as §2
# T1 sequence (Q99835 whole entry): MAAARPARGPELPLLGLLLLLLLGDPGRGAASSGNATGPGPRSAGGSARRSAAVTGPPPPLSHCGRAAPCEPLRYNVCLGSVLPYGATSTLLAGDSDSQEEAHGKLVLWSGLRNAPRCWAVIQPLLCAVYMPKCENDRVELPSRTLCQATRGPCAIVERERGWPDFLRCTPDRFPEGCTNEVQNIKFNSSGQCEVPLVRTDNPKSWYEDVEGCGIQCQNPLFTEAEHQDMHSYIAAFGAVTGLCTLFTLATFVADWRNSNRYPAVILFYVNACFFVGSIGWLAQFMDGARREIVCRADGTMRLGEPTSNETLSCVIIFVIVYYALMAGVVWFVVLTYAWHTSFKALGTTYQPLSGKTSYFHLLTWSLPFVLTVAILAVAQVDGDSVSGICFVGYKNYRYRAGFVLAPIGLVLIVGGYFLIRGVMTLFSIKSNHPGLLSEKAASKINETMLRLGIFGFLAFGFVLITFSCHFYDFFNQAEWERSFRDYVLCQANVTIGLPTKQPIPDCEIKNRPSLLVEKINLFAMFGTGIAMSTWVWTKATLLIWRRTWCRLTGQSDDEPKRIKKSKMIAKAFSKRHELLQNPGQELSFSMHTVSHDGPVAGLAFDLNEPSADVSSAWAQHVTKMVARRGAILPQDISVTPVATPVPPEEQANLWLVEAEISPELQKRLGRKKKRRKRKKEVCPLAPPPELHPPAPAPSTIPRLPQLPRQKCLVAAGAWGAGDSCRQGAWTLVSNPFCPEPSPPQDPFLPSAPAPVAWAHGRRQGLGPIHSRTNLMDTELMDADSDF
structure (smiles),measurement,setting,value
O=C(Nc1ccc(Cl)c(-c2nnc3c(Cl)cccn23)c1)c1ccc(Cl)nc1Cl,IC50,HeLa,66.3 µM
same,LD50 at 336 h,[1],3880 mg/kg
same,Activity,MDA-MB-468 [2],Dose-dependent effect
same,Activity,MDA-MB-468 [3],6.53%
same,Activity,MDA-MB-468 [4],64.97%
same,Activity,MDA-MB-468 [5],44%
same,Activity,MDA-MB-468 [6],9.4%
same,Activity,MDA-MB-468 [7],39.75%
same,Activity,MDA-MB-468 [8],Dose-dependent effect
same,Activity,MDA-MB-468 [9],24.1%
same,Kd,Protein smoothened [10],0.0103 µM
same,IC50,MCF-10A,> 100 µM
same,Activity,MDA-MB-468 [11],8.63%
same,Kdiss,Protein smoothened [12],0.00375 ×10⁻³ /s
same,mortality at 336 h,[13],70%
same,IC50,MCF7,61.5 µM
same,Activity,Protein smoothened [14],Dose-dependent effect
same,Activity,MDA-MB-468 [15],45%
same,Activity,MDA-MB-468 [16],86%
same,Activity,MDA-MB-468 [17],Active
same,IC50,[18],0.09 µM
same,Activity,MDA-MB-468 [19],30.69%
same,Activity,MDA-MB-468 [20],9.86%
same,mortality at 336 h,[21],60%
